Source: PubChem BioAssay (Johns Hopkins Ion Channel Center)
KCNQ1 pot = potentiates or activates the human KCNQ1 potassium channel | B-score at 10 µM | AID 2648 | 0.35% of 310,000 active | CHO-K1 KCNQ1, thallium flux FluxOR fluorescence; stronger effect = higher value | P51787;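 active = fluorescence ratio B-score, a plate-corrected score, at least three library SD, with initial intensity B-score within 5 SD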
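assay system = KCNQ1-transfected CHO-K1 cells | medium = assay buffer with matched DMSO | probe or stimulus = depolarizing K+/Tl+ stimulus, K2SO4 and Tl2SO4 each 12.5 mM in 5x stock | dosing = single dose | incubation = dye 90 min, compound 20 min, room temperature | detection = kinetic FluxOR fluorescence, 10 s baseline plus 110 s post-stimulus | evaluation = ratio B score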
KCNK3 block = human KCNK3 channel inhibition, primary screen. O14649. CHO-KCNK3 thallium flux, FluxOR fluorescence; stronger effect = lower value. B-score at 10 µM. 0.84% of 340,000 active;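 active = B-score under library mean minus 4 SD, starting fluorescence ratio at most library mean plus 5 SD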;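 also: more negative B-score means stronger inhibition of thallium flux through KCNK3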
Target sequence (O14649 whole entry, looked up): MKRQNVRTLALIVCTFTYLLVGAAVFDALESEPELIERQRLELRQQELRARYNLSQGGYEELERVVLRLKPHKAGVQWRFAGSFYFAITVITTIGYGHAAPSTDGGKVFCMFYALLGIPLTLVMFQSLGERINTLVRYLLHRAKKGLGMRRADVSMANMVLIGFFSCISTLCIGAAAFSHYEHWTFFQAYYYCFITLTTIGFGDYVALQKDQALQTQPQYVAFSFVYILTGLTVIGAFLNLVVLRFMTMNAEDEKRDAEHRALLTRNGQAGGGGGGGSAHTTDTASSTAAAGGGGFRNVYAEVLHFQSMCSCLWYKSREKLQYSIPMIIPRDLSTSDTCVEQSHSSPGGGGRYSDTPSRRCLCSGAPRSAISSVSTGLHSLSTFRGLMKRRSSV
KCNK9 block = blocks the human KCNK9 two-pore domain potassium channel | Q9NPC2 | HEK293 KCNK9, FluxOR thallium flux fluorescence; stronger effect = lower value | B-score at 10 µM | 1.2% of 310,000 active;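 active = ratio B-score over 3 SD below the library mean, with starting fluorescence within 5 SD of its mean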;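 also: negative B-score means less thallium flux so channel inhibition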
Target sequence (Q9NPC2 whole entry, looked up, the tested form may be a part): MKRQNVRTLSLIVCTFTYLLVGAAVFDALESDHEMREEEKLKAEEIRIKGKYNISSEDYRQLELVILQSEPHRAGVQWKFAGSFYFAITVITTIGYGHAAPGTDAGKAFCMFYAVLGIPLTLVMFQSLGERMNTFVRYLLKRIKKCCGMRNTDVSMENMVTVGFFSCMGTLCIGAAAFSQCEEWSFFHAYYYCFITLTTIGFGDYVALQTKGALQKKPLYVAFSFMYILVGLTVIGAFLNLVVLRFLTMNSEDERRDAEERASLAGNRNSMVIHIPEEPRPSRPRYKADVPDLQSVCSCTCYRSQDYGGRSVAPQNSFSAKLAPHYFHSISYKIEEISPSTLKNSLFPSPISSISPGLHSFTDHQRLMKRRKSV
Kir21 block = blocks the mouse Kir2.1 inward-rectifier potassium channel | 0.85% of 310,000 active | HEK293-Kir2.1, FluxOR thallium flux fluorescence; stronger effect = lower value | P35561 | B-score at 10 µM;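 active = fluorescence ratio B-score at or below minus 3 SD of library scores, with starting-brightness B-score within 2 SD, cut at about -4.2 in these data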;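 also: channel flux triggered by added potassium and thallium sulfate stimulus; B-score of peak minus minimum fluorescence over baseline after thallium stimulus; more negative B-score means stronger Kir2.1 block with less thallium influx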
hERG rescue = shields human hERG channel from block by proarrhythmic agents; activation (rescue from dofetilide block), less the hit threshold, % at 10 µM; CHO-hERG, FluxOR thallium flux, dofetilide IC70 present; Q12809; 0.51% of 310,000 active;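 active = activation above the mean of controls blocked by dofetilide plus 5 SD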;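 also: thallium influx through hERG after potassium depolarization seen as dye fluorescence rise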
KCNQ1 inh = blocks the human KCNQ1 potassium channel | P51787 | CHO-K1 KCNQ1, FluxOR thallium flux fluorescence; stronger effect = higher value | B-score at 10 µM | 1.3% of 310,000 active | AID 2642;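 active = compounds whose thallium flux B-score, printed positive for inhibition, exceeds three library SD while starting fluorescence stays within three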;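 also: channel opened by potassium depolarization with thallium stimulus after 20 min compound exposure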
KCNK9 block conf = confirmation of human KCNK9 potassium channel inhibitors. shares compounds with KCNK9 block. HEK293 KCNK9 cells, FluxOR thallium flux fluorescence. inhibition, % at 10 µM. 43% of 4,900 active;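 active = thallium signal inhibited by more than 5 SD of the compound-free buffer control wells, on both duplicate plates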
Kir2-1 spec = selectivity of KCNK9 modulators against mouse Kir2.1. shares compounds with KCNK9 block. Kir2.1 cells, FluxOR thallium flux fluorescence. inhibition, % at 10 µM. 4% of 4,900 active;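 active = thallium signal drop more than 5 SD beyond the mean of the no-compound control wells, seen in both duplicate plates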;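 also: signal is fluorescence rise after thallium addition divided by baseline fluorescence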
KCNK9 uninduced = second counter-screen for KCNK9 modulators: effect in non-induced cells; shares compounds with KCNK9 block; non-induced KCNK9-HEK293, FluxOR thallium flux; inhibition, % at 10 µM; 40% of 4,900 active; AID 492997;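 active = thallium signal drop beyond 5 SD of the untreated control mean, on both duplicate plates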
Of the large screens only hits and unclear results are named; the others gave an inactive call (follow-up assays come after a bar, where shown). The list is not random: actives were taken first. Their share in the collection is about 3.7%.

CC1CCCN(S(=O)(=O)c2cc(C(=O)NCCc3ccc(S(N)(=O)=O)cc3)ccc2Cl)C1 (stereo not given)	none (no result: KCNQ1 pot, KCNK9 block, Kir21 block, hERG rescue, KCNQ1 inh)
CCc1ccc(N(CC)C(=O)c2ccc3c(Cl)c4c(nc3c2)CCC4)cc1	none | KCNK9 block conf inactive | Kir2-1 spec inactive | KCNK9 uninduced 27%
COc1ccc(NC(=S)NCc2ccco2)cc1	none
CCCC1=NN(C(=O)C(=O)Nc2ccc(Br)cc2)C(O)(C(F)(F)F)C1 (stereo not given)	none
Cc1cccn2c(=O)c(/C=C(\C#N)C(=O)NCc3ccco3)c(N3CCCCCC3)nc12	none | KCNK9 block conf inactive | Kir2-1 spec inactive | KCNK9 uninduced inactive
CCN1CCCc2cc(CN(CCN3CCOCC3)C(=O)Nc3ccc(C)c(C)c3)ccc21	none | KCNK9 block conf inactive | Kir2-1 spec inactive | KCNK9 uninduced inactive
Cc1ccc(C(=O)N2C(=S)C(c3ccc(F)cc3)=NC23CCN(C)CC3)cc1	none | KCNK9 block conf inactive | Kir2-1 spec inactive | KCNK9 uninduced inactive
CCCc1c(C)nc2ccc(OC)cc2c1SCCC(=O)O	none
CCc1cc(-c2nc(N)ncc2-c2csc(C)n2)c(O)cc1OC	none
Fc1ccccc1Oc1nc(-c2ccncc2)nc2ccccc12	none
O=C(Nc1ccc(N2CCCC2)c(Cl)c1)c1ccc2c(c1)OCCO2	none
COC(=O)C1=C(N)Oc2cc(C)n(Cc3ccco3)c(=O)c2C1c1cccc(Cl)c1 (stereo not given)	KCNK9 block -13.5 | KCNK9 block conf 46.5% | Kir2-1 spec inactive | KCNK9 uninduced 45.0%
CCN(CC)S(=O)(=O)c1ccc(O)c(C(=O)OCC(=O)Nc2cc(C)c(C)cc2[N+](=O)[O-])c1	KCNK9 block -11 | KCNK9 block conf 32.5% | Kir2-1 spec inactive | KCNK9 uninduced 26.0%
Cc1ccc(SCC(=O)N(Cc2nc(-c3ccccc3)no2)C(C)C)cc1	none | KCNK9 block conf inactive | Kir2-1 spec inactive | KCNK9 uninduced 27.5%
COc1cccc(CNc2ccc(N3CCC(C)CC3)cc2)c1OC	none | KCNK9 block conf inactive | Kir2-1 spec inactive | KCNK9 uninduced inactive
COc1cccc(N2CCN(C(=O)CCSCc3ccccc3F)CC2)c1	none | KCNK9 block conf inactive | Kir2-1 spec inactive | KCNK9 uninduced inactive
CCOC(=O)c1c(NC(=O)CSc2c[nH]c3ccccc23)sc2c1CCCC2	none | KCNK9 block conf inactive | Kir2-1 spec inactive | KCNK9 uninduced inactive
O=C1C(Cl)=C(NC2CCCCC2)C(=O)N1Cc1ccccc1	none | KCNK9 block conf inactive | Kir2-1 spec inactive | KCNK9 uninduced inactive
CN1CCN(C2Cc3ccc(F)cc3Sc3cc(F)c(Cl)cc32)CC1 (stereo not given)	none
CCOc1ccc(CN(C)C(C)C(=O)NCc2ccccc2)cc1 (stereo not given)	none
COc1cc(OC)cc(C(=O)Nc2cccc(C(C)=O)c2)c1	none
CCC1CCCCN1C(=O)COC(=O)COc1ccc(Br)cc1 (stereo not given)	none (no result: KCNQ1 pot, KCNK9 block, Kir21 block, hERG rescue, KCNQ1 inh)
COc1ccc(NC(=O)COc2ccccc2C(=O)NCC(c2ccccc2)N(C)C)cc1Cl (stereo not given)	none
Cc1cc(C)c(-c2csc(NC(=O)C3=COCCO3)n2)c(C)c1	none | KCNK9 block conf inactive | Kir2-1 spec inactive | KCNK9 uninduced inactive
CCOC(=O)C1(CCc2ccccc2)CCN(Cc2cc(OC)c(OC)cc2OC)CC1	none | KCNK9 block conf inactive | Kir2-1 spec inactive | KCNK9 uninduced inactive
Cc1ccc(C2CC(c3ccccc3)=NN2c2ccccc2)o1 (stereo not given)	KCNK9 block -9.09, KCNQ1 inh 8 | KCNK9 block conf 41.0% | Kir2-1 spec inactive | KCNK9 uninduced 29.5%
O=C(CSC(=S)N1CCCC1)N(Cc1nnc(-c2ccccc2Cl)o1)C1CC1	none (no result: KCNQ1 pot, KCNK9 block, Kir21 block, hERG rescue, KCNQ1 inh)
Cc1cccc(-n2ncc3c(N)ncnc32)c1	none
Cc1cc2nnc(SC3CCCCN(C(=O)c4ccc(F)cc4)C3=O)n2c2ccccc12 (stereo not given)	none | KCNK9 block conf inactive | Kir2-1 spec inactive | KCNK9 uninduced inactive
N#Cc1ccccc1NC(=O)CSc1n[nH]c(=O)n1C1CC1	none (no result: KCNQ1 pot, KCNK9 block, Kir21 block, hERG rescue, KCNQ1 inh)
COc1ccc(C(=O)C(C)OC(=O)CNC(=O)c2ccco2)cc1 (stereo not given)	none (no result: KCNQ1 pot, KCNK9 block, Kir21 block, hERG rescue, KCNQ1 inh)
Oc1ccc(C2=NN(c3ccccc3)C(c3ccc(F)cc3)C2)cc1 (stereo not given)	KCNK9 block -11.5 | KCNK9 block conf 42.5% | Kir2-1 spec inactive | KCNK9 uninduced 36.0%
O=C(CSc1ccccc1)N1CCCC(N2CCN(c3ccccc3)CC2)C1 (stereo not given)	none
Cc1cccc(OCCSc2nc3ccccc3n2CC(=O)O)c1	none
COc1cc(NC(=O)CCc2c(C)[nH]c(=O)c(C#N)c2C)cc(OC)c1	none
COc1cc(OC)c(CN2CCC(Cc3ccccc3)CC2)cc1Br	Kir21 block -4.8 | KCNK9 block conf inactive | Kir2-1 spec inactive | KCNK9 uninduced inactive
OCCN1CCOCCOc2ccccc2OCCOCC1	none
O=C(NNC(=O)c1cc(S(=O)(=O)N2CCOCC2)c(Cl)cc1Cl)c1ccccc1F	none (no result: KCNQ1 pot, KCNK9 block, Kir21 block, hERG rescue, KCNQ1 inh)
Cn1c(=O)c2[nH]c(NN=Cc3cccc(Br)c3)nc2n(C)c1=O	none (no result: KCNQ1 pot, KCNK9 block, Kir21 block, hERG rescue, KCNQ1 inh)
CCN(C(=O)COC(=O)C1CCN(S(=O)(=O)c2ccc(C)c(C)c2)CC1)C1CCCCC1	none (no result: KCNQ1 pot, KCNK9 block, Kir21 block, hERG rescue, KCNQ1 inh)
COc1ccc(N2CCN(C(=O)c3ccc(F)cc3)CC2)c([N+](=O)[O-])c1	none
Fc1ccc(COc2ccccc2CNCc2ccncc2)cc1	none
CC(C)c1ccc(NC(=S)N2CCN(S(=O)(=O)c3ccccc3)CC2)cc1	none
COc1ccc(CN2C(=O)C(Cc3ccccc3)Nc3ncnc(N4CCCCC4)c32)cc1 (stereo not given)	KCNK9 block -13 | KCNK9 block conf 54% | Kir2-1 spec inactive | KCNK9 uninduced 27%
COc1ccc(OC)c(S(=O)(=O)N2CCCC(C(=O)NC3CC3)C2)c1 (stereo not given)	none (no result: KCNQ1 pot, KCNK9 block, Kir21 block, hERG rescue, KCNQ1 inh)
O=C(/C=C/c1ccccc1)NCCSc1ccc(Cl)cc1	none | KCNK9 block conf inactive | Kir2-1 spec inactive | KCNK9 uninduced inactive
CN(C)CC/C=C1/c2ccccc2Sc2ccc(Cl)cc21	Kir21 block -4.28 | KCNK9 block conf inactive | Kir2-1 spec inactive | KCNK9 uninduced inactive
